System: MS2 coat protein
Experiment: apparent Kd, MS2 coat protein; higher = weaker binding; RNA-MaP array; FMN 200 µM where present
Procedure, shortened: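 In 100 mM Tris-HCl pH 7.5, 80 mM KCl, 4 mM MgCl2, BSA, DTT, yeast tRNA and Tween-20, SNAP-549-labelled MS2 coat protein was titrated from 0.7 or 1.5 nM, doubling to 3 µM, over designs transcribed by stalled E. coli RNA polymerase on Illumina sequencing-chip clusters. This was done first without ligand, then with ligand held constant. After green signal was normalised to red-channel RNA signal and control-cluster median Fmax, the apparent Kd was taken as the median of filtered per-cluster binding-curve fits.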

[1] = designed as: OFF switch for flavin mononucleotide, no ligand
[2] = ligand present: flavin mononucleotide, designed as: OFF switch for flavin mononucleotide
[3] = designed as: ON switch for flavin mononucleotide, no ligand
[4] = ligand present: flavin mononucleotide, designed as: ON switch for flavin mononucleotide

Sequence | apparent Kd [1] [nM] | apparent Kd [2] [nM] | apparent Kd [3] [nM] | apparent Kd [4] [nM]
AGGCGGGUAGGAUAUAUUUUCGUCAACAUGAGGAUCACCCAUGUGUCCUGAAGUGAUAUCAUAGAAGGGCCCAGCU | 25.4 | 33.8 | – | –
UCACGGAGCCUAGGAUAUACAUGAGGAUCACCCAUGUAUUGACGUUAGUGCUGGACUGAUUUGCUGUAGAAGGAGGUCACUGAG | 16.6 | 18.3 | – | –
CACUUCCCGUCAGGAUAUCGCCGUAGGUCCUCGGGUCUCGCCGUCAUACAUGAGGAUCACCCAUGUGAGAAGGGACGGGUUUCA | 16.4 | 107 | – | –
UGCGCCAGAGGAUAUCGGGCUCGCAACAUGAGGAUCACCCAUGUAGUAUGGUCUUAUUUUCGAGAAGGCUGUCGUU | 20.9 | 17.4 | – | –
CCCAAACUUGGGCUUGGCGGUGCAUAGGAUAUCCUUGAACAUGAGGAUCACCCAUGUACAACUGUGGAGAAGGGUGCAGGGCCU | – | – | 132 | 17.3
ACGACGAAAGUCGAACGAUGUAGCAGAAGGACAUGAGGAUCACCCAUGUCAGCUGUGACCUCAAAAUAGGAUAUGCUACAUCGA | 36.6 | 47.6 | – | –
GCUACGUCAGGAUAUCUGAUGUCUAACUUCGGUUAGACAUCAGAGAAGGGACAUGAGGAUCACCCAUGUAGCAG | 114 | 112 | – | –
UGAUAGGACAGAGGAUAUGCGUAUAGUUACCUCUACAUGAGGAUCACCCAUGUAGAAGGCUGUCCUAUCUAAGUCGGAAACGAC | 5.8 | 5.61 | – | –
AACAAACAUGAGGAUCACCCAUGUGAGGAUAUCGGAUGUACAGCGCAAUUAGAAUUAACGAGAAGGCACACUUA | 30.6 | 29.1 | – | –
AAAUUUAACGAAGGAUAUACUAACAUGAGGAUCACCCAUGUGUGUUUCGUGUUACUGAAAUUCGGGUAGAAGGUCGUAUACAUA | 80.4 | 33.7 | – | –
UUAACUCAUGUAGGAUAUGCAUGGCGAAGCUACGCAGAAGGACAUGAGGAUCACCCAUGUUCUAGCUACCGAGUUCGGUGGCAA | 92 | 272 | – | –
CCUUUGAAGAUCCUAAAUUUCGACAUGAGGAUCACCCAUGUGCAGGAUAUCGUGCCAGUGAUGUACGAGAAGGGCAGUCUCUGC | 49 | 53.5 | – | –
CCCAUGUUAGGAUAUAUGGAAGGGCGGACGGGCGCCCUUAGGUAGAAGGAACAUGAGGAUCACCCAUGUAAUAA | 171 | 161 | – | –
GGAUAGGACAGAGGAUAUACGUGCUAGAGAUACUAGCAAAAUUUCCUCACAUGAGGAUCACCCAUGUAGAAGGCUGUUCUAUCG | 14.6 | 473 | – | –
ACAUGAGGAUCACCCAUGUAGAUACUAGAAGGGUAAGACUAGUAGUUACAUGACGACCAAGCAUUACAGGAUAUAGGAAUUGGA | – | – | 81.2 | 39.2
CUAGCAUACCGAGGAUAUUCAUAUAAUAAAUAAACAUGAGGAUCACCCAUGUGGCGAAAGCCUAGGGAGAAGGCGGAAUGCUAC | – | – | 162 | 27
AGUGUGUGGCAGGAUAUUCUGGUCGUGAGUCGGGAAGAAGGGUCUACAUGAGGAUCACCCAUGUGAGCGGUUGA | 99.4 | 258 | – | –
AGAAAUUCAGGAUAUACAUGAGGAUCACCCAUGUUUGGCGGAGGCGCCGAGAUCCCACGUAGAAGGGAAAAGAC | 28 | 50.6 | – | –
GUAGCUACUAUUAUACAUGAGGAUCACCCAUGUUACAUGGGUAAGGAUAUUGAAGUUAUGAUUAUCAAGAAGGUACUAUGCUAC | – | – | 511 | 118
GGAUAGGACAGAGGAUAUACGUCCUAGAGAUACUAGCAAAAUUUCCUCACAUGAGGAUCACCCAUGUAGAAGGCUGUCCUAUCG | 12.6 | 141 | – | –
AGCUACGUUUCGUAGCAGUGUCAUCGAGAAGGCCCUGACAUGAGGAUCACCCAUGUUGUUACAUGGGAGGAUAUCGAUGAUACG | – | – | 12.2 | 4.68
AGCUAGUACCGAGGAUAUACAUACAUGAGGAUCACCCAUGUAUACAUGAAUUAAUGAGACUACAUGUAGAAGGCGGUACUAGCA | – | – | 69.1 | 16
UAUAAGAACGAAGGAUAUGGUUACAUGAGGAUCACCCAUGUAUUAAUUUUGAUCUAUUUUUAUAACCAGAAGGUCGAGAGUAAA | 36.2 | 49.5 | – | –
UCAUGUUAAGGAUAUACAUGAGGAUCACCCAUGUUUGUUCAAAAUCUUAGAUCCCAAUGUAGAAGGUGGCUGUA | 75.8 | 75.4 | – | –
AUUAUGAAUGCAGGAUAUGAUUAACAUGAGGAUCACCCAUGUGGUGUUGUGAGUAAGGAGAGUGAUCAGAAGGGCAUUUUUUUU | – | – | 593 | 585
GGAUAGGCCAGAGGAUAUACGUGCUAGAGAUACUAGCAAAAUUUCCUCACAUGAGGAUCACCCAUGUAGAAGGCUGUCCUAUCG | 7.31 | 49.9 | – | –
UUAUGAUAGAUAGGAUAUACUAUGGUUUAAGAAGUAGAAGGAUCAAUUGGGAAAUGUACAUGAGGAUCACCCAUGUUAUAGGUU | – | – | 37.1 | 33.7

Source: the EternaBench riboswitch data
